The list is not random: actives were taken first. Their share in the collection is about 3.7%.
rCAG binder-1 – binds r(CAG) RNA repeats; AID 651821; hit rate 1.3% among 370,000; inhibition, % at 3 µM; r(CAG) RNA repeat, TO-PRO-1 dye displacement fluorescence;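 active means inhibition above the plate cutoff, the mean of all test compounds on that plate plus 3 SD, cut at about 35% in these data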;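 further: 0% = DMSO alone and 100% = 100 µM mitoxantrone as full dye displacement; higher means more dye released from RNA so lower well fluorescence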
NS3 helicase inh – HCV NS3 helicase inhibition; NS3 helicase DNA unwinding, Cy5 molecular beacon fluorescence; inhibition, % at 10.9 µM; hit rate 0.56% among 290,000; AID 1800;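 active means inhibition above the mean of all tested compounds plus 3 SD, set per campaign, cut at about 35% in these data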;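 further: 0% = DMSO wells and 100% = thioflavine S control wells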
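test system = hepatitis C virus NS3 helicase domain fragment enzyme | reagent = annealed dual-labelled DNA beacon duplex, ATP-started | times = 1 h at 25 °C | detection = Cy5 fluorescence, 0 and 60 min reads | read-out basis = percent inhibition from t60/t0 fluorescence ratio | control set = DMSO and thioflavine S | replication = one well per compound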
TAAR1 ag – agonists of human TAAR1; hit rate 0.99% among 360,000; CHO RD-HGA16 TAAR1, Fluo-8 calcium fluorescence; vehicle wells 0%, saturating PEA agonist 100%; Q96RJ0; activation, % at 3 µM;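 active means activation above the mean activation of all test compounds in the run plus 3 SD, cut at about 38% in these data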
Target sequence (Q96RJ0 whole entry, looked up): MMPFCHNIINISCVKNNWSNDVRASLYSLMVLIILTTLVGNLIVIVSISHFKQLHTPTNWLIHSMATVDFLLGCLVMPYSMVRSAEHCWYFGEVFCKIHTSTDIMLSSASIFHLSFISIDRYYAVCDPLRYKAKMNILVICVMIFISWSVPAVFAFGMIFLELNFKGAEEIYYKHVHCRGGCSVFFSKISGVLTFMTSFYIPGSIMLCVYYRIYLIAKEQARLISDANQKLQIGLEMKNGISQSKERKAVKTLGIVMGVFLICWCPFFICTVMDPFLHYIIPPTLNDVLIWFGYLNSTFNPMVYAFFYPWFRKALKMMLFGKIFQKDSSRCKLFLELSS
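Assay system: CHO-derived RD-HGA16 cells with stable Gα16 and human TAAR1; timing: 17-24 h seeding, 75 min 37 °C dye, 30 min RT; read-out: % activation from peak over basal fluorescence ratio, DMSO-to-PEA scaled; measured by: kinetic Fluo-8 calcium fluorescence; benchmarks: low control DMSO, high control PEA (EC100); doses: 3 µM single concentration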
TAAR1 antagonist – human TAAR1 antagonism; inhibition, % at 3 µM; Q96RJ0; CHO RD-HGA16 TAAR1, Fluo-8 calcium fluorescence, antagonist; hit rate 1.5% among 360,000;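 active means inhibition above a per-plate cutoff, the mean inhibition of test compounds on that plate plus 3 SD, cut at about 49% in these data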;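 further: 0% = DMSO plus EC80 beta-PEA response and 100% = DMSO alone without agonist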
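System: RD-HGA16 CHO cells with stable hTAAR1 and Gα16 | Probe or stimulus: EC80 β-phenethylamine stimulus | Dosing: 3 µM, single point | Times: Dye loading 75 min at 37 °C, then 30 min room temperature | Measured by: Fluo-8 calcium-sensitive fluorescence | Read-out basis: % inhibition of agonist calcium response | Replicates: n of 1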
core dimer inh – HCV core protein dimerization inhibition | TR-FRET GST/Flag-core106 dimerization, 1536-well | inhibition, % at 5 µM | hit rate 0.33% among 300,000 | AID 1899;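 active means inhibition above the mean of all tested compounds plus 3 SD, set per screening campaign, cut at about 45% in these data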
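System: GST/Flag-tagged HCV core106 proteins. Incubation: compound-protein-antibody incubation 4 h at 22.5 °C. Technique: HTRF with 340 nm excitation, 617/671 nm emission. Medium: KF-containing HEPES buffer, pH 7.45, DTT, CHAPS, BSA. Read-out: inhibition (%) from 671 over 617 nm ratio. Also added: Eu(K)-anti-GST 90 ng/mL plus XL665-anti-Flag 1 µg/mL.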
rCAG binder conf – r(CAG) RNA repeat binding, confirmation. shares compounds with rCAG binder-1. TO-PRO-1 dye displacement fluorescence. inhibition, % at 3 µM. hit rate 70% among 4,300;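 active means inhibition above a per-plate cutoff, the mean inhibition of sample wells plus 3 SD, cut at about 35% in these data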;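 further: loss of TO-PRO-1 fluorescence as compound displaces dye from 1x1 AA loop RNA; 0% = DMSO only wells and 100% = 100 µM mitoxantrone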
dCAG dye counter – disrupts DNA CAG TO-PRO-1 complex, flagging rCAG hits; inhibition, % at 3 µM; d(CAG) DNA oligo TO-PRO-1 dye displacement, fluorescence; shares compounds with rCAG binder-1; hit rate 94% among 4,300;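 active means inhibition above its plate's cutoff, the mean test-well inhibition plus 3 SD, cut at about 4.8% in these data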;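 further: 0% = DNA dye mix with DMSO and 100% = 100 µM mitoxantrone; hits displace the dye from DNA and so lower well fluorescence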
DNA CAG DR – disrupts DNA CAG TO-PRO-1 complex in dose response; shares compounds with rCAG binder-1; DNA CAG/GTC duplex TO-PRO-1 dye displacement fluorescence; IC50, µM; hit rate 20% among 250; AID 686960; in the data active means IC50 below about 10 µM
dCAG DNA bind – DNA CAG dye complex inhibition, late stage dose response; shares compounds with rCAG binder-1; d(CAG) DNA duplex TO-PRO-1 dye displacement, fluorescence; IC50, µM; hit rate 80% among 30; AID 720649
rCAG binder-2 – molecules binding r(CAG) RNA repeats, late stage dose response | IC50, µM | shares compounds with rCAG binder-1 | r(CAG) RNA TO-PRO-1 dye displacement, fluorescence | AID 720651 | hit rate 100% among 30
The depositor's hits bear a star; i = inactive; . = no result given. Unless noted, how the calls were made is not given here.

SMILES | rCAG binder-1 | NS3 helicase inh | TAAR1 ag | TAAR1 antagonist | core dimer inh | rCAG binder conf | dCAG dye counter | others
O=C(C1=C(O)C(=O)N(c2nc3ccc(Cl)cc3s2)C1c1ccco1)c1ccco1 (stereo not drawn) | 68* | . | 8 | -31 | . | 72* | 33* | DNA CAG DR=3.5*;dCAG DNA bind=2.9*;rCAG binder-2=1.3*
COC(=O)c1ccc(Cn2ccc3ccc(-c4ccc5ccn(C(=O)c6ccc(C)cc6)c5c4)cc32)cc1 | 14 | . | . | . | . | . | .
COC(=O)c1cc(OC)c(OC)cc1NC(=S)Nc1cc(Cl)ccc1OC | 2 | -9 | 0 | -8 | -13 | . | .
COC[C@@H]1CCCN1c1ccc2c(c1)O[C@H]1CCN(C1)S2(=O)=O | 0 | . | . | . | . | . | .
CCOc1ccc(N=C2SC(C(=O)Nc3ccccc3C#N)C(N)=C2C(=O)Nc2ccc(Cl)cc2)cc1 (stereo not drawn) | 39* | 5 | 0 | -6 | 55* | 28 | 17*
CCCN1CCN(C(=O)CCNC(=O)Cn2cnc3ccccc3c2=O)CC1 | -3 | 0 | 0 | -14 | -1 | . | .
Cc1ccc(S(=O)(=O)Nc2nc(C)c(NC(=O)Nc3ccc(Cl)cc3Cl)s2)cc1 | 62* | 15 | 28 | -20 | 23 | 59* | 24*
N#Cc1ccc(S(=O)(=O)NCC2CCN(C(=O)C(=O)c3cc4ccccc4o3)CC2)cc1 | 6 | . | 6 | -8 | . | . | .
CCN(c1ccc(OC)cc1)S(=O)(=O)c1nnc(NC(=O)COc2ccc(F)cc2)s1 | 56* | 27 | -2 | -4 | 0 | 57* | 21* | DNA CAG DR=>30;dCAG DNA bind=5.5*;rCAG binder-2=1.8*
O=S(=O)(Nc1ccc(S(=O)(=O)Nc2ccccc2)cc1)c1ccccc1 | 23 | -11 | 28 | 4 | 3 | . | .
CCOC(=O)N(C)[C@H]1C[C@H]2c3[nH]c4cccc(-c5cccc(F)c5)c4c3CCN2C(=O)[C@H]1[C@H](C)O | 8 | . | . | . | . | . | .
Cc1ccc(/C=C/C(=O)NC(=S)Nc2ccc(S(=O)(=O)Nc3cc(C)on3)cc2)cc1 | 80* | 22 | -2 | 13 | 24 | 77* | 46*
Cc1nc2ccc(NC(=O)c3cc(Cl)ccc3F)cc2c(=O)[nH]1 | 1 | . | . | . | . | . | .
CCCC(NC(=O)CCc1c(C)c2cc3c(-c4ccccc4)coc3cc2oc1=O)C(=O)O (stereo not drawn) | 36* | -22 | 0 | -6 | 15 | 41* | 11*
COC(=O)c1cc(-c2ccccc2OC)c(=O)n2c1CCC2 | 1 | . | . | . | . | . | .
O=C1Nc2ccc(Br)cc2C1(O)c1ccccc1 (stereo not drawn) | -1 | 0 | 15 | -16 | -14 | . | .
CC1CCCCN1Cc1c(O)ccc2c(=O)c(-c3ccc(Cl)cc3)coc12 (stereo not drawn) | 6 | -4 | -1 | -31 | -3 | . | .
N#Cc1ccc(C2=NC(C(F)(F)F)(C(F)(F)F)c3c(n(Cc4ccco4)c(=O)[nH]c3=O)N2)cc1 | 36* | 17 | 6 | 4 | 7 | 37* | 7.1* | DNA CAG DR=>30;dCAG DNA bind=i;rCAG binder-2=3.6*
O=C(/C(=N/N=C/c1ccc(O)c(O)c1)c1ccccc1)c1ccccc1 | 37* | 2 | 5 | 7 | -9 | 51* | 27*
COc1cc(/C=C2/S/C(=N/S(=O)(=O)Cc3ccccc3)NC2=O)c([N+](=O)[O-])cc1OC | 73* | 18 | -1 | -11 | -6 | 67* | 29*
COC(=O)[C@]12C[C@H](CC(=O)N3CCN(C(=O)C4CC4)CC3)C(=O)N(Cc3ccco3)C1=C[C@H](C(C)(C)C)O[C@@H]2C | 3 | . | . | . | . | . | .
O=C(Nc1cccc(-c2nc3ccccc3c(=O)o2)c1)c1ccccc1 | 36* | 2 | 6 | 0 | 4 | 7 | 2
CC1(c2nnnn2C2CCCCC2)CSCC(=O)N1CCc1ccc(O)cc1 (stereo not drawn) | 3 | . | . | . | . | . | .
Cc1c(C(=O)N(C)C)sc(NC(=O)c2cc([N+](=O)[O-])cc([N+](=O)[O-])c2)c1C#N | 56* | 2 | 8 | 2 | 1 | 37* | 9.9*
CCc1ccc(NC(=O)C(C)Sc2nc(-c3ccco3)c(C#N)c(=O)[nH]2)cc1 (stereo not drawn) | 79* | -25 | -1 | 11 | 10 | 70* | 33* | DNA CAG DR=9.7*;dCAG DNA bind=3.3*;rCAG binder-2=1.1*
SMILES | rCAG binder-1 | NS3 helicase inh | TAAR1 ag | TAAR1 antagonist | core dimer inh | rCAG binder conf | dCAG dye counter | others
O=C(c1cc(Br)c(Br)s1)N1CCN(C/C=C/c2ccccc2)CC1 | 36* | -2 | 5 | 9 | -10 | 3 | 3
Cc1ccc(-n2nnnc2SCC(=O)Nc2ccc3c(c2)OCCO3)cc1C | 2 | -4 | 10 | 1 | 13 | . | .
Cc1ccc(S(=O)(=O)Nc2nc(C)c(C(=O)N/N=C/c3ccccc3)s2)cc1 | 80* | 25 | 6 | -8 | 8 | 70* | 24* | DNA CAG DR=i
CCN(CC(=O)Nc1c(F)cccc1F)C(=O)c1ccc2ccccc2n1 | -6 | . | 0 | -9 | -1 | . | .
CN(C)CCCN(C(=O)/C=C/c1cccs1)c1nc2ccc(F)cc2s1 | 4 | -48 | 14 | -10 | -2 | . | .
COC12CC(=O)C(C(C)=O)=C(O)C1(C)c1c(O)c(C)c(O)c(C(C)=O)c1O2 (stereo not drawn) | 55* | . | 6 | 4 | . | 67* | 30*
CC(C)Oc1cccc(-c2n[nH]c(=S)n2N=Cc2ccc(OCc3ccccc3)cc2)c1 | 51* | . | . | . | . | 52* | 26*
O=C(/C=C/c1ccco1)NC(=S)Nc1ccc(Cl)cn1 | 39* | 26 | 3 | 3 | 20 | 14 | 6.9*
O=C(CCN1C(=O)/C(=C\c2ccccc2F)SC1=S)Nc1ccc(C(=O)O)c(O)c1 | 94* | 0 | 1 | -40 | 26 | 84* | 60*
Cc1cccc(NC(=O)C2CCN(c3ncccn3)CC2)c1C | -2 | . | . | . | . | . | .
COc1ccccc1-n1c(SCC(=O)Nc2ccc(Br)cc2)nc(O)cc1=O | 42* | 23 | 3 | -24 | -2 | 17 | 7.5*
Cc1onc(-c2ccc(Cl)cc2)c1-c1ccn(S(=O)(=O)c2ccccc2)n1 | 3 | . | . | . | . | . | .
CC(C)(C)c1ccc(C(=O)N/C(=C\c2ccco2)C(=O)Nc2ccccc2C(=O)O)cc1 | 62* | 12 | 2 | 27 | -3 | 68* | 29*

Assay outcomes deposited in PubChem by The Scripps Research Institute Molecular Screening Center.
